{"source": "ChEMBL document CHEMBL1151164", "about": "“New prostanoids with cytotoxic activity from Taiwanese octocoral Clavularia viridis” (J Nat Prod, 2004)", "key": {"[1]": {"system": "HT-29", "assay": "Cytotoxicity against human HT-29 cells after 72 hrs by SRB assay", "format": "functional, cell-based", "conditions": "HT-29, 48 h, in the assay text read “48 hrs” for “72 hrs”", "in_short": "(§1)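 Cells seeded in RPMI 1640 with 5% FBS at 37 °C, 5% CO2; after 24 h, two plates per line fixed in situ with TCA as time-zero. Drug added, then 48 h further incubation at 37 °C. Fixed with cold TCA, stained with 0.4% w/v SRB in 1% acetic acid, bound dye solubilized in 10 mM trizma base, absorbance 515 nm. IC50 = concentration halving absorbance versus untreated cells.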"}, "[2]": {"system": "PC-3", "assay": "Cytotoxicity against human PC3 cells after 72 hrs by SRB assay", "format": "functional, cell-based", "conditions": "PC-3, 48 h, in the assay text read “48 hrs” for “72 hrs”", "in_short": "as §1"}}, "data": [{"smiles": "CCCCC/C=C\\C[C@]1(O)C=CC(=O)/C1=C/C=C\\CCCC(=O)OC", "values": [{"measurement": "IC50", "setting": "[1]", "result": 6, "unit": "µM"}, {"measurement": "IC50", "setting": "[2]", "result": 7.2, "unit": "µM"}]}, {"smiles": "CCCCC/C=C\\C[C@]1(O)C=CC(=O)/C1=C/C=C/CCCC(=O)OC", "values": [{"measurement": "IC50", "setting": "[1]", "result": 4.1, "unit": "µM"}, {"measurement": "IC50", "setting": "[2]", "result": 5.4, "unit": "µM"}]}, {"smiles": "CCCCC/C=C\\C[C@]1(O)C=CC(=O)/C1=C\\C=C\\CCCC(=O)OC", "values": [{"measurement": "IC50", "setting": "[1]", "result": 7.9, "unit": "µM"}, {"measurement": "IC50", "setting": "[2]", "result": 3.9, "unit": "µM"}]}, {"smiles": "CCCCC/C=C\\C[C@@]1(O)C=C(Br)C(=O)/C1=C\\C=C\\CCCC(=O)OC", "note": "[BROMOCLAVULONE III]", "values": [{"measurement": "IC50", "setting": "[1]", "result": 0.5, "unit": "µM"}, {"measurement": "IC50", "setting": "[2]", "result": 0.5, "unit": "µM"}]}, {"smiles": "CCCCC/C=C\\C[C@@]1(O)C=C(Br)C(=O)/C1=C/C=C/CCCC(=O)OC", "note": "[BROMOVULONE II]", "values": [{"measurement": "IC50", "setting": "[1]", "result": 5.4, "unit": "µM"}, {"measurement": "IC50", "setting": "[2]", "result": 5.6, "unit": "µM"}]}, {"smiles": "CCCCC/C=C\\C[C@@]1(O)C=C(Cl)C(=O)/C1=C/C=C/CCCC(=O)OC", "note": "[CHLOROVULONE III]", "values": [{"measurement": "IC50", "setting": "[1]", "result": 2.7, "unit": "µM"}, {"measurement": "IC50", "setting": "[2]", "result": 1.9, "unit": "µM"}]}, {"smiles": "CCCCC/C=C\\C[C@@]1(O)C=C(Cl)C(=O)/C1=C\\C=C\\CCCC(=O)OC", "note": "[CHLOROVULONE II]", "values": [{"measurement": "IC50", "setting": "[2]", "result": 0.8, "unit": "µM"}]}, {"smiles": "CCCCC/C=C\\C[C@]1(OC(C)=O)C=CC(=O)/C1=C/C=C/CCCC(=O)OC", "note": "[CLAVIRIDENONE E]", "values": [{"measurement": "IC50", "setting": "[1]", "result": "> 10", "unit": "µM"}, {"measurement": "IC50", "setting": "[2]", "result": 3.5, "unit": "µM"}]}, {"smiles": "CCCCC/C=C\\C[C@@]1(O)C=C(I)C(=O)/C1=C\\C=C\\CCCC(=O)OC", "note": "[IODOVULONE III]", "values": [{"measurement": "IC50", "setting": "[1]", "result": "> 10", "unit": "µM"}, {"measurement": "IC50", "setting": "[2]", "result": 6.7, "unit": "µM"}]}, {"smiles": "CCCCC/C=C\\C[C@@]1(O)C=C(I)C(=O)/C1=C/C=C/CCCC(=O)OC", "note": "[IODOVULONE II]", "values": [{"measurement": "IC50", "setting": "[1]", "result": 6.5, "unit": "µM"}, {"measurement": "IC50", "setting": "[2]", "result": 3.9, "unit": "µM"}]}]}
